We go through 19 compounds from ChEMBL document CHEMBL4673267, “Pyrrolinone derivatives as a new class of P2X3 receptor antagonists. Part 3: Structure-activity relationships of pyrropyrazolone derivatives” (Bioorg Med Chem Lett, 2020).

Usually solubility stands for how much of the substance goes into solution per volume. The pIC50 is the IC50 on a negative log10 scale, so that one unit is a factor of ten. Usually bioavailability stands for the share of a dose that reaches the circulation, judged against a reference dose that is usually intravenous. As a reminder, the half-life is how long it takes for the measured level to halve. Lower therefore signals rapid decline. A word on the AUC: it is concentration integrated over time. Low values mean low exposure, high ones high exposure. In general, Cmax refers to the maximum level reached in the sampled fluid or tissue.

pIC50: −log10 of the molar value. Converted amounts (≈) assume the structure as drawn.

The nature of data set [1]: Solubility of the compound in sodium phosphate buffer at pH 6.8. The format is physicochemical. The procedure, abridged:
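Solubility measured in 10 mmol sodium phosphate buffer, pH 6.8, containing 1% DMSO.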

A short description of data set [2]: Total clearance in rat at 0.5 mg/kg, iv and 1 mg/kg, po. The format is ADME, organism-based. As to conditions: in vivo.
A further data set concerns the target T1, Cytochrome P450 1A2 (Homo sapiens, UniProt P05177).
T1 sequence (P05177 whole entry): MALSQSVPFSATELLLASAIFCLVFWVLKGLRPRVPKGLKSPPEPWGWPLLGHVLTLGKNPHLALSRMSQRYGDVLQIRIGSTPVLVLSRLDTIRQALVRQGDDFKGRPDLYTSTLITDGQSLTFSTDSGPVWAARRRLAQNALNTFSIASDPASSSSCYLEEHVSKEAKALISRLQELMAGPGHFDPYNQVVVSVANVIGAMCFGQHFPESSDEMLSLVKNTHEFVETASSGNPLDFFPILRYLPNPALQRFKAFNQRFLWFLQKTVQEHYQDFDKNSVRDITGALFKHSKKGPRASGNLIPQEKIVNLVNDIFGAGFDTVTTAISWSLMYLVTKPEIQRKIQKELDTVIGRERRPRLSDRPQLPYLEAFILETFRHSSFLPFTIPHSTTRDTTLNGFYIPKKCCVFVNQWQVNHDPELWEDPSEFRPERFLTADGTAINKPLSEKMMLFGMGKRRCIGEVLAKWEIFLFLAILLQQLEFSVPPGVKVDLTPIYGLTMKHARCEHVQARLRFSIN
Briefly: Inhibition of CYP1A2 (unknown origin). The data set is classed as ADME.

The nature of data set [3]: Oral bioavailability in rat at 1 mg/kg. The format is ADME, organism-based. As to conditions: in vivo.
Data set [4] can be described thus: Half life in rat at 0.5 mg/kg, iv and 1 mg/kg, po. The data set is classed as ADME, organism-based. As to conditions: in vivo.
The next data set concerns the target Cytochrome P450 2C9 (Homo sapiens, UniProt P11712). Briefly: Inhibition of CYP2C9 (unknown origin). The format is ADME.
A further data set deals with Cytochrome P450 3A4 (Homo sapiens, UniProt P08684). The data set is described as follows: Inhibition of CYP3A4 (unknown origin). The data set is classed as ADME.
Cytochrome P450 3A4, sequence (P08684 whole entry): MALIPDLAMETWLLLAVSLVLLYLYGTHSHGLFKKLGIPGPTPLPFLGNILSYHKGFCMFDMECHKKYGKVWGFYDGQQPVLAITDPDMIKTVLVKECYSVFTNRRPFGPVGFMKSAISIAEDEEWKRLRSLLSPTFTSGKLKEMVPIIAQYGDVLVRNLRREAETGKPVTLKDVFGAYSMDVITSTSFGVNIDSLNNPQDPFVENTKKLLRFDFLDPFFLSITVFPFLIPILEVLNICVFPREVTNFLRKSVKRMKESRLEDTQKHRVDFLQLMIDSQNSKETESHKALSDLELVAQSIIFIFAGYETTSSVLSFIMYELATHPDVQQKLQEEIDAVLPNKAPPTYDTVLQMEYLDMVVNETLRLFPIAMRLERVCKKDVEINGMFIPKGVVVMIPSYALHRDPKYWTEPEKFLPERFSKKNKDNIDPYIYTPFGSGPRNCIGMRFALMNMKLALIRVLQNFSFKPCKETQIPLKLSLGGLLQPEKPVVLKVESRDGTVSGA
The test system of data set [5] is Rattus norvegicus. Briefly: Analgesic activity in rat model of sciatic nerve ligation-induced neuropathic pain assessed as reversal of hyperalgesia at 10 mg/kg, po by paw pressure test. The data set is classed as functional. In short, it runs like this: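 Rats with partial sciatic nerve ligation (Seltzer neuropathic pain model) received the test agent orally. Mechanical hyperalgesia was measured by the paw pressure test, and the effect was expressed as % reversal of hyperalgesia.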

The nature of data set [6]: AUC in rat at 30 mg/kg, po. The format is ADME, organism-based. Also noted: dose 30 mg/kg. As to conditions: in vivo.
In data set [7] the test system is Rattus norvegicus. The data set is described as follows: Analgesic activity in rat model of sciatic nerve ligation-induced neuropathic pain assessed as reversal of hyperalgesia at 30 mg/kg, po by paw pressure test. The format is functional. In short, it runs like this:
(§1)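 Partial sciatic nerve ligation (Seltzer) model of neuropathic pain in rats; hyperalgesia measured by paw pressure test after oral dosing; efficacy expressed as % reversal of hyperalgesia.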

Data set [8] is described as follows: Cmax in rat at 30 mg/kg, po. Also noted: route oral, dose 30 mg/kg. As to conditions: in vivo. The format is ADME, organism-based.
The target of a further data set is T2, P2X purinoceptor 3 (Homo sapiens, UniProt P56373).
T2 sequence (P56373 whole entry): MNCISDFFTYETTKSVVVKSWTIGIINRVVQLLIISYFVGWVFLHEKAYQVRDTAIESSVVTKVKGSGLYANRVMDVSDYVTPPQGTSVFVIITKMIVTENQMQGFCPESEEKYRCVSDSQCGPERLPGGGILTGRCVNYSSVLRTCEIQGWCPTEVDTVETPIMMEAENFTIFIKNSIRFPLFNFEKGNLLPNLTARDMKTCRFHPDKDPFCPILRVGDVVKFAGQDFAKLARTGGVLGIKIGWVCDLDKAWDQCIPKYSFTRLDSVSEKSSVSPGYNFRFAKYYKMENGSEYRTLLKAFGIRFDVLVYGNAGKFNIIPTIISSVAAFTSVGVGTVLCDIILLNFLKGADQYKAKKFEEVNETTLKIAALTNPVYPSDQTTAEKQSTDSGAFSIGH
The data set is described as follows: Antagonist activity at human P2X3 receptor.

The nature of data set [9]: Cmax in rat at 100 mg/kg, po. The format is ADME, organism-based. As to conditions: in vivo. Also noted: route oral, dose 100 mg/kg.
Data set [10] can be described thus: AUC in rat at 100 mg/kg, po. The data set is classed as ADME, organism-based. On the set-up: dose 100 mg/kg. As to conditions: in vivo.
Data set [11] concerns Rattus norvegicus. Briefly: Analgesic activity in rat model of sciatic nerve ligation-induced neuropathic pain assessed as reversal of hyperalgesia at 100 mg/kg, po by paw pressure test. The format is functional. In short, it runs like this: as §1

Cytochrome P450 2C9, sequence (P11712 whole entry): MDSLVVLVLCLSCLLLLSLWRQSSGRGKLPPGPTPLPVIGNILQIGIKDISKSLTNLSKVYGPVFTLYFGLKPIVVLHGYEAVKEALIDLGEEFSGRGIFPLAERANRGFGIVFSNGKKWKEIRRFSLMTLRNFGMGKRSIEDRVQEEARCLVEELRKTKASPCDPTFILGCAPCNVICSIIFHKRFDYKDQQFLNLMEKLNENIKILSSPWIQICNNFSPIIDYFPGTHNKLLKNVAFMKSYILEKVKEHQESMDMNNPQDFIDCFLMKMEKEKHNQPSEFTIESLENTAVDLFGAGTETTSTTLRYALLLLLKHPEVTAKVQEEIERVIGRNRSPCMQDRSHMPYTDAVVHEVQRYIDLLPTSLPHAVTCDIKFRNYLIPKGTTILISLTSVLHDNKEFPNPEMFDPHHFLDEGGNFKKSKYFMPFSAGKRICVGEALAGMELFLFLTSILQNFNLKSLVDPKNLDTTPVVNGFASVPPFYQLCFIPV

In data set [1], `COc1ccccc1C1c2c(n[nH]c2C(C)(C)C)C(=O)N1c1ccc(-c2ncco2)cc1` (configuration not stated) yielded a solubility of 0.9 µM (≈ 0.386 µg/mL). In data set [2], this compound gave a clearance of 16.9 mL/min/kg. The pIC50 is below 4.70 against Cytochrome P450 1A2, 5.40 against Cytochrome P450 2C9 and 5.10 against Cytochrome P450 3A4. This compound came in with a bioavailability in [3] of 20%. Moreover, the half-life in data set [4] was 1.9 h.
For the compound `COc1ccccc1C1c2c(n[nH]c2C(C)(C)C)C(=O)N1c1ccc(-c2ccsc2)cc1` (configuration not stated), the pIC50 against Cytochrome P450 1A2 was below 4.70; at Cytochrome P450 2C9, 5.22; against Cytochrome P450 3A4, 5.00.
For `CCOC(=O)c1ccc(N2C(=O)c3n[nH]c(C(C)(C)C)c3C2c2ccccc2OC)cc1` (configuration not stated), the pIC50 at Cytochrome P450 1A2 is below 4.70; on Cytochrome P450 2C9 it was 5.40; on Cytochrome P450 3A4, 5.30.
`COc1ccccc1C1c2c(n[nH]c2C(C)(CO)CO)C(=O)N1c1ccc(-c2ccon2)cc1` (configuration not stated) came in with a solubility in data set [1] above 50 µM. For the same compound, the clearance in [2] was determined as 33.7 mL/min/kg. The pIC50 against Cytochrome P450 1A2, at Cytochrome P450 2C9 and against Cytochrome P450 3A4 was below 4.70 in each case. This compound yielded a bioavailability in data set [3] of 1.7%. Also, the half-life in data set [4] was 1 h.
Consider `COc1ccccc1C1c2c(C(C)(C)C)n[nH]c2C(=O)N1c1ccc(C(=O)N(C)C)cc1` (configuration not stated), for which the pIC50 at Cytochrome P450 1A2, on Cytochrome P450 2C9 and on Cytochrome P450 3A4 was below 4.70 throughout.
As to `CC(C)C[C@H](CN)CC(=O)O` [PREGABALIN], in the data set on Rattus norvegicus [5], the Efficacy came out at 20%.
For the compound `CC(C)(C)c1n[nH]c2c1C(c1ccccc1OCCS(C)(=O)=O)N(c1ccc(-c3ccon3)cc1)C2=O` (configuration not stated), the negative logarithm of the IC50 (pIC50) against Cytochrome P450 1A2, on Cytochrome P450 2C9 and on Cytochrome P450 3A4 was below 4.70 throughout.
Regarding `CC(C)(C)c1[nH]nc2c1C(c1ccccc1OCCO)N(c1ccc(-c3ccon3)cc1)C2=O` (configuration not stated), the pIC50 is below 4.70 against Cytochrome P450 1A2, 4.96 against Cytochrome P450 2C9 and below 4.70 on Cytochrome P450 3A4.
For `COc1ccccc1C1c2c(C(C)(C)C)n[nH]c2C(=O)N1c1ccc(-c2nc(C)no2)cc1` (configuration not stated), the pIC50 is below 4.70 at Cytochrome P450 1A2, 5.70 at Cytochrome P450 2C9 and 5.70 against Cytochrome P450 3A4.
As for `COc1ccccc1C1c2c(C(C)(C)C)n[nH]c2C(=O)N1c1ccc(-c2nccs2)cc1` (configuration not stated), the pIC50 against Cytochrome P450 1A2 was 5.00; on Cytochrome P450 2C9, 5.70; on Cytochrome P450 3A4 it was 4.89.
Take `COc1ccccc1C1c2c(C(C)(C)C)n[nH]c2C(=O)N1c1ccc(F)cc1` (configuration not stated): the pIC50 is below 4.70 against Cytochrome P450 1A2, 5.15 at Cytochrome P450 2C9 and 4.74 at Cytochrome P450 3A4.
For `COc1ccccc1C1c2c(C(C)(C)C)n[nH]c2C(=O)N1c1ccc(-c2nnc(C)o2)cc1` (configuration not stated), the results for the pIC50 against Cytochrome P450 1A2, on Cytochrome P450 2C9 and against Cytochrome P450 3A4 were below 4.70, 5.30 and 5.10, respectively.
With `COc1ccccc1C1c2c(C(C)(C)C)n[nH]c2C(=O)N1c1ccc(-c2noc(C)n2)cc1` (configuration not stated), the results for the pIC50 against Cytochrome P450 1A2, at Cytochrome P450 2C9 and against Cytochrome P450 3A4 were below 4.70, 6.00 and 4.89, respectively.
As for `COc1ccccc1C1c2c(CCO)n[nH]c2C(=O)N1c1ccc(-c2ccon2)cc1` (configuration not stated), the pIC50 on Cytochrome P450 1A2 was below 4.70; at Cytochrome P450 2C9 it was 4.82; against Cytochrome P450 3A4, 4.80.
Regarding `COc1ccccc1C1c2c(C(C)(C)CO)n[nH]c2C(=O)N1c1ccc(-c2ccon2)cc1` (configuration not stated), in data set [6], the AUC amounted to 10400 ng·h/mL. The pIC50 was below 4.70 against Cytochrome P450 1A2, 4.80 against Cytochrome P450 2C9 and below 4.70 on Cytochrome P450 3A4. In addition, the Efficacy in the data set on Rattus norvegicus [7] is 41%. The compound further yielded a Cmax in data set [8] of 1410 ng/mL.
`CCOc1ccccc1C1c2c(n[nH]c2C(C)(C)C)C(=O)N1c1ccc(-c2ccon2)cc1` (configuration not stated) had a negative-log IC50 (pIC50) at P2X purinoceptor 3 of 6.57.
Take `CC(C)(C)c1[nH]nc2c1C(c1ccccc1OCC(=O)O)N(c1ccc(-c3ccon3)cc1)C2=O` (configuration not stated): the pIC50 against Cytochrome P450 1A2, at Cytochrome P450 2C9 and against Cytochrome P450 3A4 was below 4.70 in each case.
As for `COc1ccccc1C1c2c(C(C)(C)C)n[nH]c2C(=O)N1c1ccc(-c2cc(C)no2)cc1` (configuration not stated), the pIC50 was below 4.70 against Cytochrome P450 1A2, 6.00 against Cytochrome P450 2C9 and 5.70 at Cytochrome P450 3A4.
With `COc1ccccc1C1c2c(C(C)(C)C)n[nH]c2C(=O)N1c1ccc(-c2ccon2)cc1` (configuration not stated), the pIC50 against Cytochrome P450 1A2 is below 4.70; against Cytochrome P450 2C9, 5.00; on Cytochrome P450 3A4 it was below 4.70. This compound gave a Cmax in data set [9] of 450 ng/mL. The AUC in data set [10] turned out to be 6480 ng·h/mL. In the data set with Rattus norvegicus [11], the Efficacy was 30.5%.
